pIC50: −log10 of the molar value.
How the values were obtained:
Rattus norvegicus [1] = test: Tissue area (mm) measured Histomorphometrically after a dose of 30 ug/kg in tibial diaphysis; format: functional
Procedure, shortened: (§1)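 Rats on natural chow (1.46% Ca) were bilaterally ovariectomized at 6 months and left untreated for 60 days. They then received once-daily subcutaneous doses for 60 days, with vehicle of acetate-buffered saline, methylcellulose and polysorbate. Xylenol orange (90 mg/kg) was given before treatment and calcein (10 mg/kg) 14 and 4 days before sacrifice. Tibiae were analysed by fluorescent histomorphometry, 6-8 rats/group, ANOVA/LSD vs vehicle.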

[2] = target: T1, Prostaglandin E2 receptor EP3 subtype (Homo sapiens, UniProt P43115); test: In vitro binding at EP3 human prostaglandin receptor using [3H]PGE-2 as radioligand
T1 sequence (P43115 whole entry): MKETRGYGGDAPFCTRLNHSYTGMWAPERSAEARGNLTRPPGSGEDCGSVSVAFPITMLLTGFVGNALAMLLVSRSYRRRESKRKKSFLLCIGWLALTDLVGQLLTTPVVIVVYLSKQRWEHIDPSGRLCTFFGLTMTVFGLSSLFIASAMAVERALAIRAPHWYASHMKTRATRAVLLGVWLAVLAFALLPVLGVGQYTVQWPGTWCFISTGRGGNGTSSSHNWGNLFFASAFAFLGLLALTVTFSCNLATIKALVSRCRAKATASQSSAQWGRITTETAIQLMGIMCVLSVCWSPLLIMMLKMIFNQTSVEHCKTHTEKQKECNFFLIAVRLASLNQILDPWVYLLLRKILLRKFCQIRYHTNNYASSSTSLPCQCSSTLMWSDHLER
Procedure, shortened: (§2)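 Receptors stably expressed in CHO cells, collected 4-5 days after seeding. Membranes made by lysis (Tris, EDTA, protease inhibitors) and 100000g pellet, then resuspended at 1 mg protein/mL in TME. Radioligands at 5 nM: [3H]PGE2 for EP2/EP3/EP4, [3H]Iloprost for IP, [3H]SQ-29548 for TP. Competition binding with filtration and counting.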

Rattus norvegicus [3] = test: Mineralizing surface/bone surface(%) measured Histomorphometrically after a dose of 300 ug/kg in proximal tibial metaphysis; format: functional
Procedure, shortened: (§3)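 Ovariectomized six-month-old rats, 6-8 per group, were dosed subcutaneously once daily at 0.01–3.0 mg/kg for 60 days, starting 60 days after surgery. Vehicle was acetate-buffered saline, methylcellulose and polyoxyethylenesorbitan monooleate. Labels were xylenol orange 90 mg/kg pretreatment and calcein 10 mg/kg at 14 and 4 days before necropsy. Histomorphometry covered the proximal tibial metaphysis, 1–4 mm distal to the growth plate–metaphyseal junction. ANOVA/LSD versus vehicle.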

Rattus norvegicus [4] = test: Endosteal mineralizing surface Histomorphometrically after a dose of 3000 ug/kg in tibial diaphysis; format: functional
Procedure, shortened: (§4)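 Six-month-old rats, bilaterally ovariectomized, 6-8 per group, on natural chow. After 60 days they received once-daily subcutaneous dosing for 60 days at 0.01–3.0 mg/kg. Vehicle was acetate-buffered saline with methylcellulose and polyoxyethylenesorbitan monooleate. Labels were xylenol orange 90 mg/kg before treatment and calcein 10 mg/kg 14 and 4 days before sacrifice. Tibial histomorphometry was read under fluorescent light, with ANOVA/LSD versus vehicle.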

Rattus norvegicus [5] = test: connectivity density (mm-3) using micro Computed Tomography(CT) after a does of 300 ug/kg in Vertebral Bone; format: functional
Procedure, shortened: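 Rats were ovariectomized at 6 months of age and, after 60 days, dosed subcutaneously once daily for 60 days, with vehicle of acetate-buffered saline, methylcellulose and polysorbate. At necropsy the fifth lumbar vertebra was scanned by micro-CT to obtain cancellous architecture. Groups were 6-8 rats; results were compared to vehicle by ANOVA with least significant difference test.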

Thromboxane A2 receptor = target: T2, Thromboxane A2 receptor (Homo sapiens, UniProt P21731); test: In vitro binding at TP human prostaglandin receptor using [3H]SQ-29,548 as radioligand; procedure, shortened: as §2
T2 sequence (P21731 whole entry): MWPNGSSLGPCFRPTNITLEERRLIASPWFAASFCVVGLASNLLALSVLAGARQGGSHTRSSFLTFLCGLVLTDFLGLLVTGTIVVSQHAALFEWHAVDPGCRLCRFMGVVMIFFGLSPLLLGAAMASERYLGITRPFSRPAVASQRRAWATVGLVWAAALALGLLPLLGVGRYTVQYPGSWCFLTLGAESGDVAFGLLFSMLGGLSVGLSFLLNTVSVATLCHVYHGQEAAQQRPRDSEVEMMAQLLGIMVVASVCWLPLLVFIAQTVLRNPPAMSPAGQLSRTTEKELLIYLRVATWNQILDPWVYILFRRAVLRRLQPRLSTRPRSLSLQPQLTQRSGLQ

Rattus norvegicus [6] = test: Mineral apposition rate ([…])bone measured Histomorphometrically after a dose of 30 ug/kg in tibial diaphysis; format: functional; procedure, shortened: as §4
Rattus norvegicus [7] = test: Trabecular thickness […] measured Histomorphometrically after a dose of 1000 ug/kg in proximal tibial metaphysis; format: functional, Trabecula
Procedure, shortened: (§5)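 Six-month-old rats were ovariectomized, and 60 days later daily subcutaneous dosing began for 60 days, with vehicle of acetate-buffered saline, methylcellulose and polysorbate. Xylenol orange (90 mg/kg) labelled bone pre-treatment and calcein (10 mg/kg) 14 and 4 days pre-sacrifice. Histomorphometry covered the proximal tibial metaphysis 1-4 mm distal to the growth plate-metaphyseal junction. Groups were 6-8 rats, compared by ANOVA/LSD vs vehicle.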

Rattus norvegicus [8] = test: Bone Volume /Tissue Volume (%)measured Histomorphometrically after a dose of 3000 ug/kg in proximal tibial metaphysis; format: functional; conditions: at 3000 µg/kg
Rattus norvegicus [9] = test: Marrow area (mm) measured Histomorphometrically after a dose of 10 ug/kg in tibial diaphysis; format: functional; procedure, shortened: as §4
Rattus norvegicus [10] = test: Trabecular thickness […] measured Histomorphometrically after a dose of 3000 ug/kg in proximal tibial metaphysis; format: functional, Trabecula; procedure, shortened: as §5
Rattus norvegicus [11] = test: Trabecular no (mm)measured Histomorphometrically after a dose of 10 ug/kg in proximal tibial metaphysis; format: functional, Trabecula; procedure, shortened: as §5
Rattus norvegicus [12] = test: Periosteal mineralizing surface (%) measured Histomorphometrically after a dose of 100 ug/kg in tibial diaphysis; format: functional; procedure, shortened: as §1
Rattus norvegicus [13] = test: Periosteal mineral apposition rate ([…]) measured Histomorphometrically after a dose of 1000 ug/kg in tibial diaphysis; format: functional; procedure, shortened: as §4
Rattus norvegicus [14] = test: Trabecular no (mm)measured Histomorphometrically after a dose of 100 ug/kg in proximal tibial metaphysis; format: functional, Trabecula; procedure, shortened: as §5
Rattus norvegicus [15] = test: Bone formation rate/tissue volume (%/year)bone measured Histomorphometrically after a dose of 10 ug/kg in proximal tibial metaphysis; format: functional; conditions: at 10 µg/kg
Rattus norvegicus [16] = test: Mineral apposition rate ([…])bone measured Histomorphometrically after a dose of 100 ug/kg in tibial diaphysis; format: functional; procedure, shortened: as §4
Rattus norvegicus [17] = test: Periosteal mineralizing surface (%) measured Histomorphometrically after a dose of 30 ug/kg in tibial diaphysis; format: functional; procedure, shortened: as §1
Rattus norvegicus [18] = test: Derived trabecular no […]measured using micro Computed Tomography(CT) after a dose of 10 ug/kg in Vertebral Bone; format: functional, Trabecula
Procedure, shortened: (§6)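 Micro-CT of the fifth lumbar vertebra, measuring cancellous bone volume and architecture. Rats were 6 months old, OVX 60 days before treatment, then dosed daily for 60 days. Test-agent doses were 10–3000 µg/kg, given as a once-daily subcutaneous injection; 6 mg/kg/day was given to the positive-control group. Groups were compared with vehicle by ANOVA plus LSD test.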

Rattus norvegicus [19] = test: Mineral apposition rate ([…])bone Histomorphometrically after a dose of 30 ug/kg in proximal tibial metaphysis; format: functional; procedure, shortened: as §3
Rattus norvegicus [20] = test: Derived trabecular thickness (um) measured using micro Computed Tomography(CT) after a dose of 30 ug/kg in Vertebral Bone; format: functional, Trabecula; procedure, shortened: as §6

CP(=O)(O)CCC/C=C\C[C@@H]1[C@@H](/C=C/[C@@H](O)COc2ccccc2)[C@H](O)C[C@@H]1O
Tissue area (Rattus norvegicus [1]): 5.19 mm | pIC50 [2]: < 5.00 | Activity (Rattus norvegicus [3]): 23.57% | Endosteal mineralizing surface (Rattus norvegicus [4]): 29.4% | Connectivity density (Rattus norvegicus [5]): 66.71 mm**-3 | pIC50 (Thromboxane A2 receptor): < 5.00 | Mineral apposition rate (Rattus norvegicus [6]): 0.88 µm/day | Trabecular thickness (Rattus norvegicus [7]): 56.7 µm | Activity (Rattus norvegicus [8]): 8.51% | Marrow area (Rattus norvegicus [9]): 0.93 mm² | Trabecular thickness (Rattus norvegicus [10]): 55.8 µm | Trabecular no. (Rattus norvegicus [11]): 0.58 1/mm | Periosteal mineralizing surface (Rattus norvegicus [12]): 15.21% | Periosteal mineral apposition rate (Rattus norvegicus [13]): 0 µm/day | Trabecular no. (Rattus norvegicus [14]): 1.28 1/mm | Activity (Rattus norvegicus [15]): 9.81% | Mineral apposition rate (Rattus norvegicus [16]): 0.42 µm/day | Periosteal mineralizing surface (Rattus norvegicus [17]): 26.23% | Derived trabecular number (Rattus norvegicus [18]): 4.26 mm-1 | Mineral apposition rate (Rattus norvegicus [19]): 1.09 µm/day | Derived trabecular thickness (Rattus norvegicus [20]): 77.8 µm

Reference: ChEMBL document CHEMBL1134785, “Synthesis and biological evaluation of prostaglandin-F alkylphosphinic acid derivatives as bone anabolic agents for the treatment of osteoporosis” (J Med Chem, 2001)
